This is a sample that favours compounds with a hit; in the whole collection about 3.7% have one here.
KCNQ1 pot – potentiators or activators of human KCNQ1 potassium channel | P51787 | AID 2648 | CHO-K1 KCNQ1, thallium flux FluxOR fluorescence; stronger effect = higher value | actives 0.35% (n = 310,000) | B-score at 10 µM;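 active means fluorescence ratio B-score, a plate-corrected score, at least three library SD, with initial intensity B-score within 5 SD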
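System: CHO-K1 cells stably expressing KCNQ1 / Medium: assay buffer for compound exposure, DMSO matched across wells / Reagent: thallium- and potassium-containing depolarizing buffer / Compound: one concentration, matched DMSO / Incubation: 20 min compound pretreatment at room temperature / Measured by: kinetic FluxOR fluorescence, 10 s baseline plus 110 s post-stimulus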
KCNQ1 inh – inhibitors of human KCNQ1 potassium channel; B-score at 10 µM; CHO-K1 KCNQ1, FluxOR thallium flux fluorescence; stronger effect = higher value; P51787; actives 1.3% (n = 310,000); AID 2642;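 active means compounds whose thallium flux B-score, printed positive for inhibition, exceeds three library SD while starting fluorescence stays within three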;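 further: channel opened by potassium depolarization with thallium stimulus after 20 min compound exposure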
Kir21 block – Kir2.1 (mouse) channel inhibition. HEK293-Kir2.1, FluxOR thallium flux fluorescence; stronger effect = lower value. AID 1672. B-score at 10 µM. P35561. actives 0.85% (n = 310,000);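 active means fluorescence ratio B-score at or below minus 3 SD of library scores, with starting-brightness B-score within 2 SD, cut at about -4.2 in these data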;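 further: channel flux triggered by added potassium and thallium sulfate stimulus; B-score of peak minus minimum fluorescence over baseline after thallium stimulus; more negative B-score means stronger Kir2.1 block with less thallium influx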
KCNK9 block – human KCNK9 channel inhibition. Q9NPC2. HEK293 KCNK9, FluxOR thallium flux fluorescence; stronger effect = lower value. B-score at 10 µM. actives 1.2% (n = 310,000);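 active means ratio B-score over 3 SD below the library mean, with starting fluorescence within 5 SD of its mean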;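 further: negative B-score means less thallium flux so channel inhibition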
Target sequence (Q9NPC2 whole entry, looked up): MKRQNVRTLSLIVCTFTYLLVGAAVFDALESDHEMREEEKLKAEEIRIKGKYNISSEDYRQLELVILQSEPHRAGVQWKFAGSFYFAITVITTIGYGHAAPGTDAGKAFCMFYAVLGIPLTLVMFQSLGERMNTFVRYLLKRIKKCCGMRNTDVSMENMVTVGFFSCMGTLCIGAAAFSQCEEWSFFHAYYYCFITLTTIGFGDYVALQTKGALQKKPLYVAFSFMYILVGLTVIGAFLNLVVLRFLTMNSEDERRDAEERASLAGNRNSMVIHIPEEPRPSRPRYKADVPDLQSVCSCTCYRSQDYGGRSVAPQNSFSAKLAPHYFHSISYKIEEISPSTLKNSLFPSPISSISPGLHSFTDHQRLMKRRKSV
hERG rescue – shields human hERG channel from block by proarrhythmic agents | CHO-hERG, FluxOR thallium flux, dofetilide IC70 present | Q12809 | activation (rescue from dofetilide block), less the hit threshold, % at 10 µM | actives 0.51% (n = 310,000);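 active means activation above the mean of controls blocked by dofetilide plus 5 SD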;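 further: thallium influx through hERG after potassium depolarization seen as dye fluorescence rise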
KCNK3 block – human KCNK3 channel inhibition, primary screen | O14649 | CHO-KCNK3 thallium flux, FluxOR fluorescence; stronger effect = lower value | B-score at 10 µM | actives 0.84% (n = 340,000) | AID 602410;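 active means B-score under library mean minus 4 SD, starting fluorescence ratio at most library mean plus 5 SD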;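 further: more negative B-score means stronger inhibition of thallium flux through KCNK3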
* hit, by the source's call; i = inactive; x = no result shown.

SMILES	KCNQ1 pot	KCNQ1 inh	Kir21 block	KCNK9 block	hERG rescue	KCNK3 block
Cc1ccc(S(=O)(=O)Nc2c(C)nn(C)c2C)c(C)c1	i	i	-0.33	i	-9	i
O=C1Nc2cc(C(=O)NCCN3CCCCCC3)ccc2S/C1=C\c1ccccc1	i	i	-4.9*	i	-28	i
Cn1c(=O)c2cc3ccccc3nc2n(C)c1=O	i	i	0.42	i	-1	i
CCCCCCc1cc2cc(C(=O)OCC)c(=O)oc2cc1O	i	8*	-0.25	i	-4	i
Cc1cccc(NC(=O)C2c3ccccc3C(=O)N3CCc4ccccc4C23)n1 (centres undefined)	i	i	0.52	-7.4*	-6	i
O=C(CSc1ccc(-c2ccc(F)cc2)nn1)N1CCCc2ccccc21	i	i	-0.01	i	-5	i
Cc1sc2ncn(-c3ccccc3)c(=O)c2c1C	i	i	1	i	-10	i
O=C(c1cc2nc(-c3ccc(Cl)cc3)cc(C(F)(F)F)n2n1)N1CCOCC1	i	i	-0.16	i	46*	i
CC(Cc1ccccc1)NC(=S)CN1CCCC1=S (centres undefined)	i	i	-4.6*	i	-8	i
O=C(CCCc1nc(-c2ccc(Cl)cc2)no1)NC1CCCC1	i	i	-4.3*	i	-8	i
O=C(COc1coc(CN2CCN(c3ccccc3)CC2)cc1=O)NC1CCCCC1	i	i	2.1	i	-11	i
COc1ccc2c(c1)-c1nc(/N=C/c3ccc(O)cc3)sc1CC2	x	x	x	x	x	i
CN(Cc1cnccn1)Cc1nc(Cc2ccccc2F)no1	i	i	-3.1	i	28*	i
CCC(c1nnc(SCC(=O)NC2CCCCC2)n1Cc1ccccc1)N(C)C (centres undefined)	i	i	-1.4	i	-12	i
CC(=O)Nc1ccc2nc(-c3cccn3C)[nH]c2c1	i	i	0.53	i	-4	i
CC(C)C(=O)NC(Nc1ccccc1F)C(Cl)(Cl)Cl (centres undefined)	i	i	-4.5*	i	-2	i
CC1(NC(=O)Cc2c(Cl)cccc2Cl)CCS(=O)(=O)C1 (centres undefined)	x	x	x	x	x	i
COc1cccc(OC)c1C(=O)NC(=S)N1CCN(c2ccc(C(F)(F)F)cc2[N+](=O)[O-])CC1	i	i	0.31	i	11*	i
Cc1[nH]nc2nc3c(c(OC(=O)c4ccccc4)c12)c(=O)n(C)c(=O)n3C	i	i	-0.68	i	-13	x
COc1ccc2oc(C(=O)N(Cc3ccco3)Cc3cccs3)c(C)c2c1	i	9*	-2.3	i	-17	i
Cc1cccc(-c2oc3ccc(-c4ccc5c(c4)OCO5)cc3c2/C=C/c2ccc(N)cc2)c1	i	i	0.21	i	-6	i
COc1cccc(NC(=O)CC(=O)c2ccccc2)c1	i	i	0.14	i	-10	i
CCc1ccc(C2C(C(=O)O)c3ccccc3C(=O)N2C)cc1 (centres undefined)	i	i	0	i	-3	i
C/C(N)=C(/C#N)C(=O)CSc1nc2ccccc2c(=O)n1Cc1ccc(F)cc1	8*	i	0	i	-5	i
COc1ccc(NC(=O)c2cccc(S(=O)(=O)N3CCOCC3)c2)cn1	i	i	0.1	-6.9*	-4	i
SMILES	KCNQ1 pot	KCNQ1 inh	Kir21 block	KCNK9 block	hERG rescue	KCNK3 block
O=C(c1cc2nc(-c3cccs3)cc(C(F)(F)Cl)n2n1)N1CCCc2ccccc21	i	i	-1.5	-6.7*	-8	i
CCOC(=O)Cc1c[nH]c2ccc([N+](=O)[O-])cc12	x	x	x	x	x	i
COc1ccc(S(=O)(=O)N2CCCCC2)cc1NC(=O)C1CC1C (centres undefined)	x	x	x	x	x	i
Cc1occc1C(=O)Nc1cccc(Cl)c1Cl	i	i	1.4	i	-9	i
COCC(C)NS(=O)(=O)c1ccc(C(=O)NC(Cc2ccccc2)c2ccccc2)cc1 (centres undefined)	i	i	-0.56	i	-13	i
CCS(=O)(=O)C1=NN2C(=N)/C(=C\c3ccc(OS(=O)(=O)c4ccccc4)c(OC)c3)C(=O)N=C2S1	i	i	0.88	i	-30	x
Cc1cc(O)ccc1N/C=C(\C#N)c1nc2ccccc2o1	i	i	1.3	i	-3	i
CCOC(=O)c1n[nH]n2c1nc(=S)c1ccccc12	34*	i	-1.1	i	23*	i
C#CCn1cc(/C=N/Nc2nc3ccccc3[nH]2)c2ccccc21	i	i	-6.4*	i	-17	i
Cc1ccc(OCC(=O)NC(=S)Nc2ccc(Br)cn2)cc1	9*	i	-0.78	i	12*	i
COc1ccc(C(=O)CC(=O)C(=O)Nc2ccccc2OC)cc1	i	i	-1.1	i	1	i
O=c1c(Cc2ccccc2)c(O)ccn1Cc1ccc2c(c1)OCO2	i	i	-0.01	i	-11	i
COc1ccc(CCNc2ncnc3c2oc2ccccc23)cc1OC	i	i	0.56	i	-24	i
CCCC(=O)NC(Nc1ccccc1F)C(Cl)(Cl)Cl (centres undefined)	i	i	-8.1*	i	-10	x
CCCCc1c(O)nc(SCC(=O)N2CCCCC2)n(-c2ccccc2C)c1=O	i	i	-0.07	i	9.8*	i
Oc1c(N=NC(=S)Nc2ccccc2F)c2ccccc2n1Cc1ccccc1Cl	10*	i	-0.89	i	21*	i
CCOC(=O)CSc1ccc(S(=O)(=O)N(C)C2CCCCC2)cc1[N+](=O)[O-]	i	i	-0.15	i	-4	-10*
Cc1c(C)n(CCCN(C)C)c2ncnc(NCc3ccccc3)c12	i	i	0	i	2	i
CCOC(=O)C1(CCCc2ccccc2)CCN(C(=O)CSC)CC1	i	i	-1.5	i	-5	i
Cc1cc(-c2nnc(CCC(=O)N3CCN(Cc4cccnc4)CC3)o2)c(C)o1	i	i	-1.1	i	-4	i
CC(C)COc1ccc(-c2nn(-c3ccccc3)cc2/C=C2/SC(=S)N(CC(=O)O)C2=O)cc1	8*	i	0.54	i	-5	i
Cc1cc([N+](=O)[O-])ccc1-c1ccc(C2Nc3ccccc3C(=O)N2O)o1 (centres undefined)	13*	i	-1.4	i	2	i
CCOC(=O)c1ccc(Oc2nc(NC(C)(C)C)nc(N(C)C)n2)cc1	27*	i	0.17	i	-2	i
Cc1ccc(-c2cc(C(=O)N/N=C/C(Br)=C/c3ccccc3)n[nH]2)o1	i	i	-2.5	-7*	-12	i
CCOc1cnn(-c2cc(Oc3ccc(C)cc3)ncn2)c(=O)c1Cl	i	i	0.22	i	-8	i

Source: PubChem
